Data taken from PubChem BioAssay AID489030 (Sanford-Burnham Center for Chemical Genomics, 2010).
The campaign covered roughly 330,000 compounds. About 2,400 (0.73%) were called active. The entries come from a sample that favours actives as a whole. A number with no mark means an inactive call. Rule for the calls: active = inhibition of at least 40% at 20 µM; inactive = the rest.

Each compound was assayed against Apoptotic protease-activating factor 1 (Homo sapiens) (UniProt O14727) (assay: inhibitors of human Apaf-1 apoptosome, primary screen, biochemical, DEVD-Rh110 fluorescence, uHTS (AID 489030;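 note: plate controls were DMSO wells for no effect and DEVD-CHO caspase inhibitor wells for full effect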)). Conditions: reconstituted apoptosome caspase-3 activity, at 20 µM, active compounds read high.
Sequence of Apoptotic protease-activating factor 1 (Homo sapiens) (O14727 whole entry, looked up): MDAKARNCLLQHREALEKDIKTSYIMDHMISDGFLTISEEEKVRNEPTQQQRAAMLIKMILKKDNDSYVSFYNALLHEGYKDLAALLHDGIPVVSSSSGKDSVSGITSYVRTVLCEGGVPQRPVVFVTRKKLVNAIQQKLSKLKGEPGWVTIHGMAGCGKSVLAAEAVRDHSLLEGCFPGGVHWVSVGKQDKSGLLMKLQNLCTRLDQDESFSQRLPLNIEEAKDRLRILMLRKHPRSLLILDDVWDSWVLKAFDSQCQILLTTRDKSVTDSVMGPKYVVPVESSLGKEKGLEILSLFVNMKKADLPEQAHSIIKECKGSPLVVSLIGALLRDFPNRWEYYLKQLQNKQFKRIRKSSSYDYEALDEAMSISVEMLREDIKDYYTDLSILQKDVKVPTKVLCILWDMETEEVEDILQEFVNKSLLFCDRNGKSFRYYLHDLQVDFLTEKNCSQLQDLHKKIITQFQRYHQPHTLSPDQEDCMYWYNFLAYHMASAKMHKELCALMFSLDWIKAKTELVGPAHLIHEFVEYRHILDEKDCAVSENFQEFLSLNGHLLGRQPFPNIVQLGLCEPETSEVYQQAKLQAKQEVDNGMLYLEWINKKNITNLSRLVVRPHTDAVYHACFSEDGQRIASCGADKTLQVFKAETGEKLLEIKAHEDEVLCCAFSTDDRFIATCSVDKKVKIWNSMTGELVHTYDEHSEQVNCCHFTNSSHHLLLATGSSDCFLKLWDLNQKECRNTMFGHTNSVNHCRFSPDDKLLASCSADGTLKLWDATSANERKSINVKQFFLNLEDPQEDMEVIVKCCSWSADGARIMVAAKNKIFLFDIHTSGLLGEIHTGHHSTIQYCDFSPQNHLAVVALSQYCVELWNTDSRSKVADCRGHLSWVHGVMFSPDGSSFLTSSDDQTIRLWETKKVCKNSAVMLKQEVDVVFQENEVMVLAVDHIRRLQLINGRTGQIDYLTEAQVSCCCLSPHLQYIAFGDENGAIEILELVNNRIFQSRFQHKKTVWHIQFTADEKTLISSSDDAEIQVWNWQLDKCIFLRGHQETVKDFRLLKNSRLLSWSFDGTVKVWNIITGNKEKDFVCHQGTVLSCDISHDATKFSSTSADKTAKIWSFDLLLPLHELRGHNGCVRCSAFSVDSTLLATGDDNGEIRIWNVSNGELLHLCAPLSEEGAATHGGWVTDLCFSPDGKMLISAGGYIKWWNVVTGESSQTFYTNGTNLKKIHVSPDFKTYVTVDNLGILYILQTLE
How it was run: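 System: Apoptosome proteins | Medium: Hepes pH 7.5 with detergent and BSA | Also added: Cytochrome c trigger plus (Z-DEVD)2-Rh110 caspase-3 substrate | Incubation: 30 min compound preincubation, 50 min activation, room temperature | Detection: Rhodamine 110 fluorescence at Ex 480/Em 540 nm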
`COc1cc(OC)cc(-c2c(-c3cccs3)c3cc(-c4ccc(OC)cc4F)ccc3n2C)c1` gave an inhibition of 11.7%. With `COc1ccccc1C(=O)NCCC(=O)N(C)Cc1cccnc1` the inhibition was -4.28%. Work on `Cc1noc(C)c1CSc1nnc2ccc3ccccc3n12` yielded an inhibition of -5%. In the case of `CN(C)CCOc1ccc(Cl)cc1C(C)(C)C`, the inhibition is reported as 4.15%. `O=C(c1ccc(Br)o1)N1CCN(CCOc2ccccc2)CC1` gave an inhibition of 5.93%. `C#CCOCCOCCOCCNc1nc(N2CCN(C(=O)CCCCCCCCCCNC(=O)Cn3cc(CCCCCN)nn3)CC2)nc(N2CCN(C(=O)CCCCCCCCCCNC(=O)[C@H](CO)n3cc(CCCSC)nn3)CC2)n1` was tested, and the inhibition was 60.7% (active). Work on `O=C(NCc1cccs1)c1cc(-c2ccccn2)nc2ccc(Br)cc12` yielded an inhibition of 5.9%. `C#CCOCCOCCOCCNc1nc(N2CCN(C(=O)[C@H](CCCN=C(N)N)n3cc(C(N)[C@@H](C)CC)nn3)CC2)nc(N2CCN(C(=O)[C@H](CO)n3cc([C@@H](N)C(C)C)nn3)CC2)n1` (stereo partly specified) showed an inhibition of 1.97%. `COc1ccc(C2/C(=C(/O)c3ccccc3)C(=O)C(=O)N2C)c(OC)c1` (stereo unspecified) showed an inhibition of 2.34%. In the case of `Oc1ccc(N=Cc2sc3ccccc3c2Cl)cc1`, the inhibition is reported as 64.8% (active). `COc1ccc2sc(N(CCCN(C)C)C(=O)c3ccc(S(=O)(=O)N(C)C4CCCCC4)cc3)nc2c1` gave an inhibition of 24%. `CN1CCC(CN)(N2CCN(c3ccccc3)CC2)CC1` gave an inhibition of 6.96%. `Cc1ccc(NC(=O)c2oc3ccccc3c2C)c([N+](=O)[O-])c1` showed an inhibition of 4.97%. With `Cc1ccc(Cl)c(OCC(=O)N(C)CC(=O)Nc2ccc(N3CCOCC3)cc2)c1` the inhibition was 7.19%. `C#CCOCCOCCOCCNc1nc(N2CCN(C(=O)Cn3cc(CCCCN)nn3)CC2)nc(N2CCN(C(=O)[C@H](CCCCN)n3cc(CCC(=O)O)nn3)CC2)n1` showed an inhibition of 2.29%. In the case of `CC(C)c1ccccc1OCC(O)CN(CC(O)COc1cccc2ccccc12)C(C)C` (stereo unspecified), the inhibition is reported as 57.3% (active). Compound `Cc1nn2c(NCCN(C)C)c3c(nc2c1-c1ccccc1)CCC3` has an inhibition of 1.66%. In the case of `Cc1ccc(F)cc1NC(=O)Cc1nn(C)c(=O)c2ccccc12`, the inhibition is reported as -8.15%. `Cc1ccc2c(c1)C1CN(C)CCC1N2S(=O)(=O)c1ccc(Oc2ccc([N+](=O)[O-])cc2)cc1` (stereo unspecified) was tested, and the inhibition was 59.9% (active). For `COc1cc(NC(=O)CCS(=O)(=O)c2ccc3c(c2)oc(=O)n3C)cc(OC)c1`, the inhibition was -0.825%. Compound `CCC/C=C(\CCC)C(NC(=O)Cc1ccccc1)c1ccc(C(=O)OC)cc1` (stereo unspecified) has an inhibition of 7.48%. Compound `Cc1ccc(C(=O)N/N=C/c2cccc3ccccc23)cn1` has an inhibition of -7.7%. In the case of `CCOC(=O)C1CCN(C(=O)c2cccc(S(=O)(=O)N(CC)c3ccccc3)c2)CC1`, the inhibition is reported as 45.2% (active). For `Cc1ccc(C(C)C)cc1OCC(=O)Nc1ccccc1N1CCCC1`, the inhibition was 16.1%. In the case of `COc1ccc(S(=O)(=O)NCCCc2ccccc2)cc1`, the inhibition is reported as -8.3%. For `O=[N+]([O-])c1c(NCCO)cc(Sc2nc3ccccc3s2)c2nonc12`, the inhibition was 90.7% (active). For `Cc1cc(C)cc(OCC(=O)Nc2ccc(N3CCOCC3)cc2N2CCOCC2)c1`, the inhibition was 21.9%. `Clc1ccc(CSc2nnc3c(n2)[nH]c2ccccc23)cc1` gave an inhibition of 11.3%. In the case of `COCCNC(=O)Nc1ccc2nc(-c3ccco3)c(-c3ccco3)nc2c1`, the inhibition is reported as 64.8% (active). With `C#CCOCCOCCOCCNc1nc(N2CCN(C(=O)[C@H](CCC(=O)O)n3cc(CN)nn3)CC2)nc(N2CCN(C(=O)[C@H](CCC(=O)O)n3cc(CN)nn3)CC2)n1` the inhibition was -8.71%. Compound `Cc1ccc(-c2nc(-c3cccnc3)sc2CC(=O)Nc2ccc(C)c(Cl)c2)cc1` has an inhibition of 19%. Compound `CCOc1cc(-c2nc3cc(C)ccn3c2NCC2CCCO2)ccc1O` (stereo unspecified) has an inhibition of 9.28%. `c1ccc(-c2cc(N3CCCCC3)c3ccccc3n2)cc1` showed an inhibition of -0.639%. `Cc1c(C)n(Cc2ccc(Cl)cc2)c2ccc(C(=O)NCCCN3CCOCC3)cc12` was tested, and the inhibition was 25.9%. `CCC(CO)Oc1cc(NC(=O)c2ccc(Cl)cc2)c2ncn(C(C)C)c2c1` (stereo unspecified) showed an inhibition of 11.6%. For `CCCCN(C(=O)C1=NN(c2cc(C)ccc2C)C(=O)CC1)c1c(N)n(CCC)c(=O)[nH]c1=O`, the inhibition was -17%. In the case of `COc1ccccc1-c1sc2ccccc2c1-c1ccc(Br)nc1`, the inhibition is reported as 14.2%. `NC(=O)c1ccc(-c2csnn2)cc1` gave an inhibition of -3.94%. In the case of `CCCc1c(C)nc2c(Br)cccc2c1Cl`, the inhibition is reported as -2.72%. Compound `CCc1nnc(SCc2cccc(F)c2)nc1CC` has an inhibition of 14.3%. In the case of `CSc1ccc(CCNC(=O)C2CCN(c3nnc(-n4cccc4)s3)CC2)cc1`, the inhibition is reported as 0.72%. `O=C1c2ccccc2-c2ncnc3c(N4CCOCC4)cc(N4CCOCC4)c1c23` showed an inhibition of 11.8%. Work on `Nc1nnnn1/N=C/c1cccc(Br)c1` yielded an inhibition of 8.14%. `COc1ccccc1CN1CCNC(=O)C1CC(=O)N(C)CC1CCOCC1` (stereo unspecified) was tested, and the inhibition was 4.54%. Work on `CCOC(=O)C1CCN(S(=O)(=O)c2c(C)noc2C)CC1` yielded an inhibition of 1.33%. `Cc1cccc(C)c1NC(=O)CNC(=O)Cc1ccc(Br)cc1` was tested, and the inhibition was -1.64%. Work on `c1ccc(C2CNCc3c2ccc2ccccc32)cc1` (stereo unspecified) yielded an inhibition of 13.6%. `CCCCC(=O)Nc1ccc(C(=O)Nc2cc(C(F)(F)F)ccc2Cl)cc1` showed an inhibition of 37.6%. In the case of `CCOC(=O)N1CCC(NC(=O)C(C)n2c3ccccc3c3cnn(C)c(=O)c32)CC1` (stereo unspecified), the inhibition is reported as 44.6% (active). Work on `Cc1ccc2c(c1)C1CN(C)CCC1N2C(=S)Nc1ccc(OC(F)F)cc1` (stereo unspecified) yielded an inhibition of -7.03%. With `CCN(CC(=O)NCc1cccs1)C(=O)c1cccc(S(=O)(=O)Nc2ccccc2OC)c1` the inhibition was 60.2% (active). In the case of `CCN(CC(=O)NCc1cccs1)C(=O)c1ccccc1F`, the inhibition is reported as -6.38%. For `Cc1ccc(S(=O)(=O)C(C#N)c2nc3ccccc3nc2N2CCCC2)cc1C` (stereo unspecified), the inhibition was 60% (active). With `C/C(=N\NC(=O)c1ccccc1F)c1ccccn1` the inhibition was -4.33%. `COc1ccc(N2CCN(C(=O)c3cn(C)c4ccc(S(=O)(=O)N5CCOCC5)cc4c3=O)CC2)cc1` gave an inhibition of -4.77%. In the case of `Cc1ccc(OCCNC(=O)CCNS(=O)(=O)c2ccc(Br)cc2)cc1`, the inhibition is reported as 11.6%.
